From PubChem
Compounds with a hit are over-represented: about 2.3% of the library has one in this group of screens.
TRPC6 inh – mouse TRPC6 channel inhibition. HEK293-TRPC6, membrane potential dye, ACh-evoked depolarization; hits give low values. B-score at 10 µM. 310,000 tested, 1.1% active;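 active means B-score under library mean minus 3 SD, initial fluorescence not abnormally high, positive integrated signal ratio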;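 further: B-score derived from integrated fluorescence ratio over the kinetic read; more negative B-score means stronger inhibition of depolarization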
Target sequence (Q61143 whole entry, looked up): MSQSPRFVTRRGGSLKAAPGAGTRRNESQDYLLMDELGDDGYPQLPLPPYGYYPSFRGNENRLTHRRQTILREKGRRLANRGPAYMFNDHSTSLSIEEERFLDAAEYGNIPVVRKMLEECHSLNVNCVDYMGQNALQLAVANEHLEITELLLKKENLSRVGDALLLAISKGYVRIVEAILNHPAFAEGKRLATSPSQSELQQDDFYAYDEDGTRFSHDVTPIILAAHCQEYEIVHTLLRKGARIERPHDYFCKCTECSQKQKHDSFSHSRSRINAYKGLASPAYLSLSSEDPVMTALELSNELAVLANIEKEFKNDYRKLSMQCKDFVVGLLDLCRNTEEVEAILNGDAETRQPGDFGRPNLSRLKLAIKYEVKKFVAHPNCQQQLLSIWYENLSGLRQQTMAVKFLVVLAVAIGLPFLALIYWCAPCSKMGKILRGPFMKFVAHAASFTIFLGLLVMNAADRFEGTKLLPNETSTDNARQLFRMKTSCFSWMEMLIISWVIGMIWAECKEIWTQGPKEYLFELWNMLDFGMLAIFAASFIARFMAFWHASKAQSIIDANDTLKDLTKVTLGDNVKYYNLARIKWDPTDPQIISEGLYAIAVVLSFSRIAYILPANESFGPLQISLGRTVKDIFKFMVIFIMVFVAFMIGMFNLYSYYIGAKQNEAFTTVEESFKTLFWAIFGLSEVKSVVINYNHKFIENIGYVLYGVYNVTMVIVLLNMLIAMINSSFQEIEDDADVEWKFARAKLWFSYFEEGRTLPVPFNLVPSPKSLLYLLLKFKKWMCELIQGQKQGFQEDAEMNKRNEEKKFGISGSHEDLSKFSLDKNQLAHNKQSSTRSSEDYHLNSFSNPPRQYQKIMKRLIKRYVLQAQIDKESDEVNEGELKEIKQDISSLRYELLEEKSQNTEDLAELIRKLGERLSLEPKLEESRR
TRPC4 inh – inhibitors of mouse TRPC4 channel; 300,000 tested, 0.39% active; HEK293 TRPC4beta/mu-opioid, DAMGO-evoked Fluo4 calcium flux; hits give low values; B-score at 10 µM; Q9QUQ5;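 active means B-score over 3 SD under the library average, no early fluorescence shift, positive overall ratio signal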
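Assay system – HEK293 line stably carrying TRPC4beta and mu-opioid receptor · Doses – single dose · Detection – Fluo4 calcium-dye fluorescence, kinetic read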
TRPC6 act – mouse TRPC6 channel activation | Q61143 | HEK293-TRPC6 membrane potential dye fluorescence; hits give high values | B-score at 10 µM | 310,000 tested, 0.13% active | AID 2550;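 active means B-score of the integrated fluorescence ratio above library mean plus 3 SD, and starting fluorescence ratio within library mean plus 5 SD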;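 further: higher score means more depolarization so channel activation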
TRPC4 agonist – opens the mouse TRPC4 cation channel; 310,000 tested, 0.49% active; AID 2237; B-score at 10 µM; HEK293 TRPC4beta/mu-opioid, Fluo4 calcium fluorescence; hits give high values; Q9QUQ5;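 active means B-score above 5 SD of library B-scores, and initial fluorescence ratio not above library mean plus 5 SD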;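 further: positive B-score marks a calcium rise read as TRPC4 activation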
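Incubation: 45 min room-temperature Fluo4 loading, 110 s read / System: HEK293 cells stably co-expressing mouse TRPC4beta and mu-opioid receptor / Signal: Fluo4 fluorescence, kinetic / Control set: buffer (low) and maximal DAMGO (high) / Measure: integrated baseline-normalised fluorescence ratio, converted to per-well B score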
TRPC4 potent – allosterically enhances the mouse TRPC4 cation channel. Q9QUQ5. HEK293 TRPC4beta/mu-opioid, DAMGO EC20, Fluo-4 Ca2+ flux; hits give high values. B-score at 10 µM. 310,000 tested, 0.42% active;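 active means B-score of calcium response area above 5 SD of library B-scores, with initial fluorescence ratio within 5 SD of library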
TRPC4 spec 2 – second selectivity test of TRPC6 inhibitors: effect on mouse TRPC4; HEK293 TRPC4/MOR, membrane potential dye fluorescence; channel activated by saturating DAMGO dose; inhibition, % at 10 µM; shares compounds with TRPC6 inh; 920 tested, 42% active; AID 2776;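 active means compounds whose fluorescence signal differed from control wells by over 3 SD, either direction, in both duplicate plates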
TRPC4 spec – mouse TRPC4 off-target activity of TRPC6 inhibitors | shares compounds with TRPC6 inh | HEK293 TRPC4/mu-opioid, membrane potential fluorescence | activity change, negative = inhibition, % at 10 µM | 920 tested, 61% active | AID 2777;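 active means rise or fall in signal beyond 3 SD of buffer-only wells in both replicate plates, either sign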;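 further: integrated kinetic ratio of fluorescence range over baseline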
HEK293 MPD ctr 2-1 – second check of TRPC6 inhibitor effects in parental HEK293 cells | signal change vs control, % at 10 µM | parental HEK293 membrane potential dye fluorescence; maximal acetylcholine challenge after compound addition | shares compounds with TRPC6 inh | 920 tested, 31% active;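 active means membrane potential signal moving either way by over 3 SD of the maximum-effect control, in both duplicate plates, meaning non-specific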
HEK293 MPD ctr-1 – counter-screen for TRPC6 inhibitors: effect in parental HEK293 cells. shares compounds with TRPC6 inh. parental HEK293 membrane potential dye fluorescence. membrane potential signal change, % at 10 µM. 920 tested, 60% active;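 active means membrane potential signal shifting up or down by more than 3 SD of buffer-only wells, on both duplicate plates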
HEK293 MPD ctr-2 – counter-screen for TRPC6 modulators: effect in parental HEK293 cells; shares compounds with TRPC6 inh; membrane potential dye fluorescence; membrane potential signal change, % at 10 µM; 2,400 tested, 51% active;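 active means membrane potential signal moves up or down beyond 5 SD from buffer-only wells, on both duplicate plates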
HEK293 MPD ctr 2-2 – parental HEK293 nonspecific activity of TRPC6 modulators, second screen; shares compounds with TRPC6 inh; membrane potential dye fluorescence; after compound, maximal acetylcholine stimulation; inhibition, % at 10 µM; 2,400 tested, 14% active; AID 488926;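 active means membrane potential signal drops by more than 5 SD from the mean control signal, in both duplicate plates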
TRPC4 ctr mod – mouse TRPC4 off-target activity of TRPC6 modulators; AID 488927; 2,400 tested, 69% active; shares compounds with TRPC6 inh; percent change from control (negative = decrease, positive = increase), % at 10 µM; HEK293 TRPC4/mu-opioid, membrane potential fluorescence;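 active means membrane potential signal moved up or down beyond 5 SD of buffer control wells, in both duplicate plates, actives on both sides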
TRPC4 ctr inh 2 – second selectivity test of TRPC6 modulators against mouse TRPC4. HEK293 TRPC4/mu-opioid, membrane potential dye fluorescence; stimulated with maximal-effect DAMGO. inhibition, % at 10 µM. 2,400 tested, 55% active. shares compounds with TRPC6 inh;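 active means drop in membrane potential signal beyond 5 SD of the control wells in both duplicate plates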;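 further: TRPC4 counter screen for TRPC6 hits run under conditions tuned for TRPC6 not TRPC4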
TRPC6 inh conf – confirmation of mouse TRPC6 inhibitors; HEK293-TRPC6, membrane potential dye, ACh-evoked depolarization; inhibition, % at 10 µM; 3,300 tested, 43% active; shares compounds with TRPC6 inh;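 active means fluorescence ratio falls more than 5 SD below the full-stimulation control mean, in both duplicate runs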;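 further: integrated fluorescence ratio of peak minus minimum over baseline after agonist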
TRPC6 act confirm – mouse TRPC6 activator confirmation | activation, % at 10 µM | HEK293-TRPC6 membrane potential dye fluorescence, FDSS | shares compounds with TRPC6 inh | AID 488961 | 2,800 tested, 11% active;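 active means ratio signal rise beyond 5 SD above unstimulated control wells' mean, seen in both duplicate runs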
A number is an active result; 0 = inactive; - = no result shown; + = active, no number.

SMILES | TRPC6 inh | TRPC4 inh | TRPC6 act | TRPC4 agonist | TRPC4 potent | HEK293 MPD ctr-2 | HEK293 MPD ctr 2-2 | TRPC4 ctr mod | TRPC4 ctr inh 2 | TRPC6 inh conf | TRPC6 act confirm | others
COc1ccc(-n2c(NCCN(C)C)nc3sc4c(c3c2=O)CCCCC4)cc1 | -7.5 | 0 | 0 | 0 | 0 | - | - | - | - | 0 | 0 | TRPC4 spec 2=0;TRPC4 spec=0;HEK293 MPD ctr 2-1=0;HEK293 MPD ctr-1=0
CC1CCN(C2=C(NS(=O)(=O)c3ccc(Br)cc3)C(=O)c3ccccc3C2=O)CC1 | 0 | 0 | 0 | 0 | 0 | - | - | - | - | - | -
O=C(NC1CC1)C1CCN(C2CCN(C(=O)CCOc3ccccc3)CC2)CC1 | 0 | 0 | 30 | 0 | 0 | 246% | 0 | 76% | 0 | 0 | 66%
CCOC(=O)c1ccccc1NC(=O)c1ccc(F)cc1 | 0 | 0 | 0 | 0 | 0 | - | - | - | - | - | -
CC(C)c1ccccc1OCCCCN1CCCCC1 | 0 | 0 | 0 | 0 | 0 | - | - | - | - | - | -
COc1ccc(S(=O)(=O)N2CCc3cc(OC)c(OC)cc3C2)cc1 | -7.09 | 0 | 0 | 0 | 0 | - | - | - | - | 0 | 0 | TRPC4 spec 2=0;TRPC4 spec=0;HEK293 MPD ctr 2-1=0;HEK293 MPD ctr-1=0
COc1ccc(CCC(=O)NCCS(=O)(=O)N2CCN(c3ccc(OC)cc3)CC2)cc1 | 0 | 0 | 0 | 0 | 0 | - | - | - | - | - | -
CCN(CC)c1ccc(NC2CC(=O)N(CCc3ccc(OC)cc3)C2=O)cc1 (configuration not stated) | 0 | 0 | 0 | 0 | 0 | - | - | - | - | - | -
Cc1ccc(C(=O)C(C)OC(=O)CN2C(=O)NC3(CCCC3)C2=O)cc1 (configuration not stated) | 0 | 0 | 0 | 0 | 0 | - | - | - | - | - | -
CCOC(=O)N1CCN(C(=O)CSc2nc3ccccc3c(=O)n2-c2ccccc2)CC1 | 0 | 0 | 17 | 0 | 0 | 118% | 0 | 30% | 0 | - | 172%
COc1cc2ccccc2cc1C(=O)Nc1ccc(N2CCN(C)CC2)cc1 | -5.54 | 0 | 0 | 0 | 0 | 0 | 0 | -11.5% | 64.0% | 59.5% | 0
Cc1cc(C)nc(NC2=NC3CCCCC3N2)n1 (configuration not stated) | -8.9 | 0 | 0 | 0 | 0 | 192% | 128% | -10% | 54% | 56% | 0
O=C(NC(c1cccnc1)C(F)(F)F)c1cc(COc2ccc3c(c2)CCCC3)on1 (configuration not stated) | 0 | 0 | 0 | 0 | 0 | - | - | - | - | - | -
CCOc1ccc(N2CCc3c(C)nc(SC)nc32)cc1 | 0 | 0 | 0 | 0 | 0 | - | - | - | - | - | -
Clc1ccc(-c2nsc(N3CCOCC3)n2)c(Cl)c1 | 0 | 0 | 0 | 0 | 0 | - | - | - | - | - | -
CCOCCCNC(=S)Nc1ccc2nc(N3CCCC3)cc(C)c2c1 | -5.6 | 0 | 0 | 0 | 0 | -138% | 0 | -26% | 40% | 44% | 0
COc1ccc(Cl)cc1N/C(N)=N/c1nc(C)cc(C)n1 | -5.6 | -7 | 0 | 0 | 0 | 0 | 0 | -10% | 0 | 0 | 0
CCN(CC)C(=O)N1c2ccccc2CC(N(CC)CC)c2ccccc21 (configuration not stated) | -5.2 | 0 | 0 | 0 | 0 | 220% | 0 | 39% | 0 | 0 | -
CNCc1ccccc1Sc1ccc(OC)cc1 | 0 | 0 | 0 | 0 | 0 | - | - | - | - | - | -
COc1ccc(N2CC(NC(=O)N3CCN(C(=O)c4ccco4)CC3)CC2=O)cc1OC (configuration not stated) | 0 | 0 | 0 | 0 | 0 | - | - | - | - | - | -
C=C1[C@@H](OC(C)=O)CC[C@]2(C)[C@@H]1C[C@@H]1C[C@H](OC(C)=O)C(C)=C([C@@H](OC(C)=O)[C@@H]2OC(C)=O)C1(C)C | 0 | 0 | 0 | 0 | 0 | - | - | - | - | - | -
Cc1ccc(C)c(N2CCN(CCCNC(=O)CCn3c(=O)c4cccn4c4cccnc43)CC2)c1 | 0 | 0 | 0 | 0 | 0 | - | - | - | - | - | -
O=[N+]([O-])c1ccc(CN2CCOCCOCCN(Cc3ccc([N+](=O)[O-])cc3)CCOCC2)cc1 | -5.5 | 0 | 0 | 0 | 0 | 0 | 0 | -12% | 74% | 46% | 0
COn1c(-c2ccc(C)cc2)nc2ncccc21 | 0 | 0 | 0 | 0 | 0 | - | - | - | - | - | -
CC1CCC(NC(=O)C(Cc2ccccc2)n2cccc2)CC1 (configuration not stated) | 0 | 0 | 0 | 0 | 0 | - | - | - | - | - | -
SMILES | TRPC6 inh | TRPC4 inh | TRPC6 act | TRPC4 agonist | TRPC4 potent | HEK293 MPD ctr-2 | HEK293 MPD ctr 2-2 | TRPC4 ctr mod | TRPC4 ctr inh 2 | TRPC6 inh conf | TRPC6 act confirm | others
COc1cc(Nc2c3ccccc3nc3ccccc23)cc(OC)c1OC | -7.1 | 0 | 0 | 0 | 0 | -132% | 0 | -38% | 60% | 0 | 0
CC1C(=O)N2CCCc3cc(S(=O)(=O)N(C)CCC#N)cc1c32 (configuration not stated) | 0 | 0 | 0 | 0 | 0 | - | - | - | - | - | -
Cc1[nH]nc(-c2ccc(O)cc2O)c1-c1ccc(Cl)cc1 | -5.75 | -7 | 0 | 0 | 0 | -79.0% | 0 | -22.5% | 80.5% | 0 | 0
Cn1c(=O)c(Nc2ccc(O)cc2)c2c3c(cccc31)C(=O)c1ccccc1-2 | -6 | 0 | 0 | 0 | 0 | 0 | 0 | -27% | 59% | 0 | 0
C=CCn1c(Oc2cc(C)ccc2C)nc2c1c(=O)n(C)c(=O)n2C | -6.2 | 0 | 0 | 0 | 0 | 140% | 0 | 30% | 41% | 0 | -
CC(C)N1CCc2c(sc(NC(=S)NC(=O)c3ccccc3)c2C#N)C1 | 0 | 0 | 48 | 71 | 0 | 0 | 0 | 8.0% | 0 | 0 | 0
Fc1ccccc1COc1ccc(Br)cc1CNCc1cccnc1 | 0 | 0 | 0 | 0 | 0 | - | - | - | - | - | -
COc1ccc2oc(C(=O)OCC(=O)Nc3ccc(C(=O)N(C)C)cc3)c(C)c2c1 | 0 | 0 | 0 | 0 | 0 | - | - | - | - | - | -
